Compound activity deposited in PubChem BioAssay by several laboratories.
SR-BI uptake up – activators of SR-BI mediated HDL lipid uptake | CHO ldlA[mSR-BI] cells, DiI-HDL uptake fluorescence, 3 h; 100 = double the neutral-control signal | actives 0.096% (n = 320,000) | AID 504775 | activation, % at 12.5 µM;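 active = mean replicate activation of at least 60% and every replicate at or above 60%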
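system = CHO ldlA[mSR-BI] cells, LDL receptor-null, SR-BI overexpressing | medium = Ham's F12 with 0.5% BSA, HEPES 25 mM, pH 7.4 | probe or stimulus = DiI-HDL 10 µg/mL | compound dosing = single-point compound dose | incubation = compound exposure 3 h, 37 °C | technique = DiI fluorescence, bottom read | read-out = cell-associated DiI fluorescence as measure of HDL uptake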
GAA850 FXN act – activators of GAA850 frataxin (FXN) promoter | HEK293 lucGAA850 FXN promoter luciferase reporter, 24 h; percent of 10 µM SAHA response | activation, % at 6 µM | actives 0.56% (n = 360,000) | AID 540364;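 active = activation above the average of all compounds screened plus 3 SD, cutoff fixed separately per campaign, cut at about 7.5% in these data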
SR-BI DiI inh – inhibitors of mouse SR-BI mediated HDL lipid uptake; Q61009; ldlA[mSR-BI] CHO cells, DiI-HDL uptake fluorescence, 3 h; inhibition, % at 12.5 µM; actives 0.96% (n = 320,000);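 active = mean replicate inhibition of at least 70% and a set share of replicates each scoring 70 or more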
AHR act – activates the human aryl hydrocarbon receptor; AHR-responsive luciferase reporter cells, luminescence; activation, % at 5 µM; actives 2.5% (n = 320,000); AID 2796; in the data active = activation above about 47%
HIF act – HIF pathway transcriptional activation. U2OS HRE-luciferase reporter, luminescence; normalized: DMSO 0%, desferrioxamine 100%. activation, % at 7.5 µM (by protocol). actives 0.32% (n = 300,000). AID 1910;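 active = mean activation of at least 10% of the iron chelator positive control signal, with at least half of replicates also reaching 10%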
ABCB6 inh MLPCN – blocks the human ABCB6 transporter | fluorescence ratio to DMSO, % at 10 µM | K562-ABCB6 porphyrin accumulation, flow cytometry, 1 h; active compounds read low | actives 0.19% (n = 360,000);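 active = fluorescence ratio to DMSO below 75%, the collection mean minus 3 SD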;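 note: signal is porphyrin accumulated inside mitochondria; lower ratio means ABCB6 inhibition with less porphyrin fluorescence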
Target sequence (Q9NP58 whole entry, looked up): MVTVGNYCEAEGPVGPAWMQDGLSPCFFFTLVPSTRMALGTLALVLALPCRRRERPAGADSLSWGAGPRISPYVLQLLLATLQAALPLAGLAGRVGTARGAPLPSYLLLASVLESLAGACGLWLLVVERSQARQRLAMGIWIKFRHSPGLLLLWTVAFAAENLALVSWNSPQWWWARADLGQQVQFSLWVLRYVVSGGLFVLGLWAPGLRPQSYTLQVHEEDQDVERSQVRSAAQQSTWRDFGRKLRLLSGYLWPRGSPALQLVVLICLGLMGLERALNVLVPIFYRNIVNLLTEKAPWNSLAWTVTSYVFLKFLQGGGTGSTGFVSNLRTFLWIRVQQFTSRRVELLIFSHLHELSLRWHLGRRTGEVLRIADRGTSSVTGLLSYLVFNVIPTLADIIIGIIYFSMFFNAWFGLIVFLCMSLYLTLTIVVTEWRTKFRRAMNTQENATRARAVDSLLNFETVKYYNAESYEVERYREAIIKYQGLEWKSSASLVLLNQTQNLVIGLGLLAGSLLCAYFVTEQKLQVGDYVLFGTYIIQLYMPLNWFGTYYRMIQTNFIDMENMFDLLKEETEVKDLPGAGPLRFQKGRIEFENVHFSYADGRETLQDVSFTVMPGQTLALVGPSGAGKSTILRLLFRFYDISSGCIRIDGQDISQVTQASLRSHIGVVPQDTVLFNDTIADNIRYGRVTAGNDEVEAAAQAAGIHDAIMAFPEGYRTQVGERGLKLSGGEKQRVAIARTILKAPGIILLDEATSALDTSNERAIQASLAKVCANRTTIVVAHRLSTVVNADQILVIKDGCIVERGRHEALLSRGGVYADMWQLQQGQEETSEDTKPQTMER
Each line names hits and unclear results; the compound was inactive in the other large screens; ! = a repeat was not active. A selection: hits, their analogues and other compounds. The true share with any hit is near 3.9%.

Cc1ccc(-c2nnc(-n3ncc(C#N)c3N)c3ccccc23)cc1C	SR-BI DiI inh 78
COc1cccc(COc2ccccc2C2Nc3ccc(Br)cc3C(=O)N2NC(=O)c2ccncc2)c1 (centres undefined)	AHR act 51.9
CC1=C(C(=O)OC2CCCCC2)C(c2ccc(C)o2)C2=C(CC(C)(C)CC2=O)N1 (centres undefined)	none
CCN(CC)CCN(C(=O)Cn1nnc(-c2ccc(OC)c(OC)c2)n1)C(C(=O)NC1CCCC1)c1ccc(F)cc1 (centres undefined)	none
COc1c(O)ccc(/C=N\NC(=O)c2ccc3c(c2)OCO3)c1[N+](=O)[O-]	none
O=C(Nc1ccc(N2CCOCC2)cc1)c1cccc(S(=O)(=O)N2CCCCC2)c1	SR-BI DiI inh 80.5 (no result: AHR act)
Cc1ccccc1C(=O)NC(=S)Nc1ccccc1N1CCCC1	AHR act 50
O=C(CCc1nc(-c2ccccc2F)no1)NCCN1CCN(Cc2ccccc2)CC1	none
COc1ccc(/C=C2\CCC/C(=C\c3ccc(OC)c(OC)c3OC)C2=O)c(OC)c1OC	SR-BI DiI inh 73.7 (no result: AHR act)
Cc1ccccc1NC(=O)CC1S/C(=N/c2nccs2)N(C)C1=O (centres undefined)	none
O=C(Nc1cccc(F)c1)c1ccc(-c2ccccc2Cl)o1	AHR act 49.9
CCCNS(=O)(=O)c1ccc(CCC(=O)NCc2ccc3c(c2)OCO3)cc1	none
O=C(N/N=C/c1ccc2c(c1)OCO2)C(=O)Nc1ccccc1	none
Oc1c(N=Nc2ccc(F)cc2)ccc2ccccc12	AHR act 73
CN(C(=O)c1ccc(OC2CCN(Cc3ccccn3)CC2)cc1)C1CCCCC1	none
CCOC(=O)c1c(NC(=O)C2=C(C)NC(=S)NC2c2ccc(F)cc2F)sc(C)c1C (centres undefined)	none
NC(=O)CC(NC(=S)NCc1ccccc1)C(=O)O (centres undefined)	none
COC(=O)N/N=C/c1cn(CCOc2ccccc2)c2ccccc12	none
CCn1cc(C(=O)OCC(=O)OC2CC(C)CCC2C(C)C)c(=O)c2ccc(C)nc21 (centres undefined)	SR-BI DiI inh 81
Cc1cccc(-c2nc(NCCCN3CCOCC3)c3ccccc3n2)c1	AHR act 52 (no result: SR-BI uptake up, SR-BI DiI inh)
CCCC(=O)Nc1nc(C)c(-c2csc(Nc3ccc(Cl)cc3)n2)s1	AHR act 65
CCNC(=S)NNC(=O)c1cc(-c2cccc(OC)c2)nc2ccccc12	none
Oc1ccc(C[C@H]2CNC(=S)N2CC2CCCN2C[C@H](Cc2ccc(O)cc2)N2C[C@H](Cc3ccccc3)N(CC3CCCCCC3)C2=S)cc1 (some centres undefined)	SR-BI uptake up 67.9 (no result: AHR act, HIF act)
Cc1cc(-c2n[nH]c(=S)n2Cc2ccco2)nn1C	none
CNC(=S)N/N=C1\CC(c2ccccc2)Oc2ccccc21 (centres undefined)	none
COc1ccc(CCNc2nc(-c3ccncc3)cs2)cc1OC	AHR act 66.4 (no result: SR-BI uptake up, SR-BI DiI inh)
COc1ccc(CC(=O)NCc2ccc3c(c2)cc(C)n3C)cc1OC	none
CCN(C(=O)COC(=O)c1cc(-c2ccccc2)nc2c1c(C)nn2-c1ccccc1)C1CCS(=O)(=O)C1 (centres undefined)	none
COc1cccc(NC(=O)c2ccncc2)c1	none
Fc1ccc(/C=N/c2c(-c3ccc(F)cc3)nc3n2CCS3)cc1	SR-BI DiI inh 77
CC(=O)c1nnn(-c2nc(N)nc(N(c3ccccc3)c3ccccc3)n2)c1C	none
COc1cc(Br)cc(/C=C/c2ccc3cccc(O)c3n2)c1O	SR-BI DiI inh 91
Cc1cc(/C=N/Nc2nc(N)ncc2[N+](=O)[O-])c(C)n1-c1cccc(C(F)(F)F)c1	none (no result: SR-BI uptake up, GAA850 FXN act, SR-BI DiI inh, ABCB6 inh MLPCN)
CC(C)C(NC(=O)C12CC3CC(CC(C3)C1)C2)C(=O)N/N=C/C1=C(N2CCOCC2)C(=C\c2cccc([N+](=O)[O-])c2)/CC1 (centres undefined)	SR-BI DiI inh 84.8
Cc1cc(C(=O)N/N=C/c2cccc(Cl)c2Cl)no1	AHR act 47
CC(=O)Nc1ccc2c(c1)CCCC2=O	HIF act 9.6
C/C(CC(=O)Nc1ccc(Cl)c(C(F)(F)F)c1)=N\NC(=O)c1cc2ccccc2cc1O	SR-BI DiI inh 111.8
NC(=O)c1cc2ccccc2o/c1=N/NC(=O)c1ccccc1	AHR act 51
CC(C)c1ccc(NC(=O)c2cc(S(=O)(=O)N3CCCC3)c[nH]2)cc1	AHR act 49
COc1ccc(NC(=S)c2ccc(N(C)C)cc2)cc1	HIF act 35.5
COc1cc2c(cc1NC(=O)c1cccc(F)c1)CCCC2	SR-BI DiI inh 75.9
Cc1cc(C)c(C)c(S(=O)(=O)N2CCC(C(=O)N(C)Cc3nc4ccccc4c(=O)[nH]3)CC2)c1C	none (no result: AHR act, HIF act)
COCCCN1C(=O)C(CC(=O)NC(c2ccccc2)c2ccccc2)CC(C(=O)N(C)C)=C1C (centres undefined)	none (no result: SR-BI uptake up, SR-BI DiI inh, AHR act, HIF act)
Cc1ccccc1Nc1c(-c2ccccn2)nc2ccccn12	HIF act 13
O=C(NNC(=O)c1ccccc1OCc1ccccc1)c1ccccc1O	SR-BI DiI inh 113.9 (no result: AHR act)
Cc1ccc(NC(=O)c2sccc2-n2cccc2)c(C)c1	none
OC[C@@H]1CN(Cc2ccc(-c3ccccc3)cc2)C[C@H](n2cnc3c(NCc4ccco4)ncnc32)O1	none (no result: SR-BI uptake up, SR-BI DiI inh, AHR act, HIF act)
O=C1CN(C(=O)c2cccc([N+](=O)[O-])c2)CC(=O)N1	none
CCc1ccc([C@@H]2CC=C(C(=O)O)[C@H](c3cccc(Cl)c3)N2S(=O)(=O)c2ccc(C)cc2)cc1	none (no result: HIF act)
COC(=O)c1[nH]c2cccc(OC)c2c1NC(=O)CN1CCOCC1	none
Cc1ccc(C(=O)Nc2ccccc2Oc2ccccc2)cc1[N+](=O)[O-]	AHR act 73.5
COc1ccc(Nc2nc(N)nc(C(F)(F)F)n2)c(OC)c1	AHR act 76
O=C(Nc1ccccc1Oc1ccccc1)c1cccc([N+](=O)[O-])c1	AHR act 77.0
C=CCn1c(SCC(=O)N2CCN(c3ccccc3)CC2)nc2c([nH]c3ccccc32)c1=O	AHR act 65.6 (no result: SR-BI uptake up)
O=C(Nc1cccc2nsnc12)c1ccc(-c2cccc(Cl)c2)o1	AHR act 52.1 (no result: HIF act)
O=C(Nc1nc(-c2ccccc2)cs1)c1ccc(N2CCOCC2)c([N+](=O)[O-])c1	SR-BI DiI inh 78.6
Cc1nn(-c2ccccc2)c(Cl)c1C(=O)OC(C)C(=O)Nc1ccc2c(c1)OCO2 (centres undefined)	AHR act 65.6
Cc1ccc(/C=N/Nc2nncc(-c3ccccc3)n2)o1	none
C=CCN1C(=O)/C(=C2/Sc3ccc(OC)cc3N2C)SC1=Nc1cccc(O)c1	SR-BI DiI inh 102.0
Oc1ccccc1Nc1nc(-c2ccccc2O)nc2ccccc12	SR-BI DiI inh 93 (no result: AHR act)
Cc1ccc(NC(=O)C2=C(O)CCn3c2nc2ccccc23)cc1	AHR act 56.9
O=C(CS(=O)(=O)c1ccccc1)Nc1ccc(N2CCOCC2)cc1	HIF act 19.9
Cc1nn(-c2ccccc2)c(C)c1/C=N/NC(=O)CSc1nnc(SCc2cccc3ccccc23)s1	SR-BI DiI inh 72.7
COc1ccc(NC(=O)CSc2nnc(-c3ccccn3)n2N)cc1	none
COc1ccc(N2CCN(C(=O)C3CCCN(S(=O)(=O)c4cccc5cccnc45)C3)CC2)cc1 (centres undefined)	none
O=S(=O)(c1ccccc1)N1CN(c2ccc(F)cc2F)c2nc3ccccc3nc21	none (no result: SR-BI uptake up, SR-BI DiI inh, HIF act)
